ChEMBL document CHEMBL3351523 (Bioorg Med Chem, 2014)

Legend:
[1] = Cytotoxicity against mock-infected human MT4 cells after 96 hrs by MTT assay; format: cell-based
Procedure, shortened: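 Exponentially growing MT-4 cells were seeded at 1 × 10^5 cells/mL in RPMI-1640 with 10% FBS and held at 37 °C, 5% CO2 with serial compound dilutions. Viability was read by MTT after 96 h. CC50 from linear regression against untreated controls.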

[2] = test system: Human immunodeficiency virus 1; test: Antiviral activity against HIV1 infected in human MT4 cells assessed as inhibition of virus-induced cytopathogenicity after 4 days by MTT assay; format: functional, organism-based; details: Human immunodeficiency virus 1, MT4, 96 h
Procedure, shortened: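 MT-4 cells (1 × 10^4/well in RPMI) were infected acutely with HIV-1 IIIB, 100 CCID50 (m.o.i. 0.01), with serial dilutions from 100 µM, 1:5. After 4 days at 37 °C, protection from virus-induced cytopathogenicity was read by MTT. EC50 came from linear regression against untreated controls.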

[3] = Cytotoxicity against mock-infected MDBK cells after 48 to 96 hrs by MTT assay; format: cell-based, Bos taurus; details: cattle
Procedure, shortened: (§1)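 Mock-infected MDBK (6 × 10^5 cells/mL; MEM-E, 10% horse serum, 1 mM pyruvate) or BHK (1 × 10^6 cells/mL; MEM-E, 10% FBS) cells were incubated at 37 °C, 5% CO2 with serial dilutions from 100 µM, 1:5. Viability by MTT after 48–96 h. CC50 from linear regression against untreated controls.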

[4] = test system: Bovine viral diarrhea virus 1; test: Antiviral activity against Bovine viral diarrhea virus infected in MDBK cells assessed as inhibition of virus-induced cytopathogenicity after 3 to 4 days by MTT assay; format: functional, organism-based; details: Bovine viral diarrhea virus isolates and strains
[5] = Cytotoxicity against mock-infected BHK21 cells after 48 to 96 hrs by MTT assay; format: functional; details: Mesocricetus auratus, BHK-21; procedure, shortened: as §1
Yellow fever virus = test: Antiviral activity against Yellow fever virus infected in BHK21 cells assessed as inhibition of virus-induced cytopathogenicity after 3 to 4 days by MTT assay; format: functional, organism-based; details: BHK-21
Reovirus sp. = test: Antiviral activity against Reovirus type-1 infected in BHK21 cells assessed as inhibition of virus-induced cytopathogenicity after 3 to 4 days by MTT assay; format: functional, organism-based; details: BHK-21
[6] = Cytotoxicity against mock-infected african green monkey Vero 76 cells after 48 to 96 hrs by MTT assay; format: cell-based; details: chlorocebus sabaeus, mock-infected Vero 76 cells
Coxsackievirus B5 = test: Antiviral activity against Coxsackievirus B5 infected in african green monkey Vero 76 cells assessed as reduction in plaque number after 3 days by plaque reduction assay; format: functional, organism-based; details: Enterovirus B, 72 h
Poliovirus 1 = test: Antiviral activity against Poliovirus type 1 Sabin strain infected in african green monkey Vero 76 cells assessed as reduction in plaque number after 2 days by plaque reduction assay; format: functional, organism-based; details: Enterovirus C, 48 h
[7] = test system: Respiratory syncytial virus; test: Antiviral activity against Respiratory syncytial virus infected in african green monkey Vero 76 cells assessed as reduction in plaque number after 5 days by plaque reduction assay; format: functional, organism-based; details: human respiratory syncytial virus, 120 h
[8] = test system: Vesicular stomatitis virus; test: Antiviral activity against Vesicular stomatitis virus infected in african green monkey Vero 76 cells assessed as reduction in plaque number after 2 days by plaque reduction assay; format: functional, organism-based; details: 48 h
Vaccinia virus = test: Antiviral activity against Vaccinia Virus infected in african green monkey Vero 76 cells assessed as reduction in plaque number after 3 days by plaque reduction assay; format: functional, organism-based; details: Orthopoxvirus vaccinia, 72 h
Human alphaherpesvirus 1 = test: Antiviral activity against HSV1 infected in african green monkey Vero 76 cells assessed as reduction in plaque number after 3 days by plaque reduction assay; format: functional, organism-based; details: Human alphaherpesvirus 1, Vero, 72 h
[9] = Selectivity index, ratio of CC50 for african green monkey Vero 76 cells to EC50 for Coxsackievirus B5; format: toxicity, cell-based; details: read-out: Ratio CC50/EC50
Procedure, shortened: (§2)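 Mock-infected Vero-76 cells were tested in parallel on the same 24-well plates as the plaque assays (seeding 4 × 10^5 cells/mL, D-MEM with FBS), with serial compound dilutions at 37 °C, 5% CO2. Viability was read after 48–96 h by crystal violet staining. CC50 by linear regression; selectivity index = Vero-76 CC50/EC50 for CVB-5 or RSV.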

[10] = Selectivity index, ratio of CC50 for african green monkey Vero 76 cells to EC50 for Respiratory syncytial virus; format: toxicity, cell-based; details: read-out: Ratio CC50/EC50; procedure, shortened: as §2

| Compound | CC50 at 96 h [1] [µM] | EC50 [2] [µM] | CC50 [3] [µM] | EC50 [4] [µM] | CC50 [5] [µM] | EC50 (Yellow fever virus) [µM] | EC50 (Reovirus sp.) [µM] | CC50 [6] [µM] | EC50 (Coxsackievirus B5) [µM] | EC50 (Poliovirus 1) [µM] | EC50 [7] [µM] | EC50 [8] [µM] | EC50 (Vaccinia virus) [µM] | EC50 (Human alphaherpesvirus 1) [µM] | selectivity ratio [9] | selectivity ratio [10] |
| --- | --- | --- | --- | --- | --- | --- | --- | --- | --- | --- | --- | --- | --- | --- | --- | --- |
| c1ccc(-n2c(C[C@H]3CCCN4CCCC[C@H]34)nc3ccccc32)cc1 | 42 | > 100 | 90 | 44 | 29 | > 100 | > 100 | > 100 | 17 | 73 | 7 | > 100 | > 100 | > 100 | > 5.88 | > 14.3 |
| CCCCn1c(Cc2ccc(Cl)c(Cl)c2)nc2cc(C(F)(F)F)ccc21 | > 100 | > 100 | 11 | > 100 | 21 | > 100 | > 100 | > 100 | 12 | > 100 | 9 | > 100 | 31 | > 100 | > 8.33 | > 11.1 |
| Clc1ccc(Cc2nc3cc(Cl)c(Cl)cc3n2C[C@@H]2CCCN3CCCC[C@H]23)cc1Cl | 9 | > 100 | 46 | > 100 | 52 | > 100 | > 100 | > 100 | 9 | > 100 | 12 | > 100 | > 100 | > 100 | > 11.1 | > 8.33 |
| FC(F)(F)c1ccc2c(c1)nc(Cc1ccc(Br)cc1)n2C[C@@H]1CCCN2CCCC[C@H]12 | 13 | > 100 | 40 | > 100 | 20 | > 100 | > 100 | > 100 | > 100 | > 100 | 25 | > 100 | > 100 | > 100 | > 1 | > 4 |
| Clc1cc2nc(Cc3ccc(Br)cc3)n(C[C@@H]3CCCN4CCCC[C@H]34)c2cc1Cl | 12 | > 100 | 58 | > 100 | 70 | > 100 | > 100 | > 100 | 50 | > 100 | 9 | > 100 | > 100 | > 100 | > 2 | > 11.1 |
| CCC/C=C(\CC)c1nc2ccccc2[nH]1 | 61 | > 100 | > 100 | > 100 | 67 | > 100 | > 100 | ≥ 100 | 90 | > 100 | 22 | > 100 | > 100 | > 100 | > 1.11 | > 4.54 |
| FC(F)(F)c1ccc2c(c1)nc(C(F)(F)F)n2C[C@@H]1CCCN2CCCC[C@H]12 | 54 | > 100 | ≥ 100 | > 100 | 80 | 33 | > 100 | 90 | 11 | > 100 | 22 | > 100 | > 100 | > 100 | 8.18 | 4.09 |
